Assay results gathered from unrelated publications.
Each line is one published result; the experiments were not run side by side.
Oprd1: Delta-type opioid receptor (Oprd1, Mus musculus, UniProt P32300)
CHRM2: Muscarinic acetylcholine receptor M2 (CHRM2, Homo sapiens, UniProt P08172)
lecA: PA-I galactophilic lectin (lecA, Pseudomonas aeruginosa, UniProt Q05097)

CC(=O)NC[C@H](NC(=O)[C@H](CCCNC(=N)N)NC(=O)[C@H](CCCNC(=N)N)NC(=O)[C@H](CC(C)C)NC(=O)[C@H](Cc1ccccc1)NC(=O)CNC(=O)CNC(=O)[C@H](Cc1ccc(O)cc1)NCc1ccccc1)C(=O)N[C@@H](CCCNC(=N)N)C(=O)N1CCC[C@H]1C(=O)N[C@@H](CCCCN)C(N)=O  Ki (Oprd1; ligand displacement, radioligand; cell membranes): 2.29 µM
CC[C@H](C)[C@H](NC(=O)[C@H](Cc1ccccc1)NC(=O)[C@H](CC(=O)O)NC(=O)[C@H](CCCNC(=N)N)NC(=O)[C@@H](NC(=O)[C@H](C)NC(=O)[C@H](CC(C)C)NC(=O)[C@H](CC(N)=O)NC(=O)[C@H](CC(=O)O)NC(=O)[C@H](CC(C)C)NC(=O)[C@@H](NC(=O)[C@@H](NC(=O)[C@H](CO)NC(=O)[C@H](CCSC)NC(=O)[C@H](CCC(=O)O)NC(=O)[C@H](CC(=O)O)NC(=O)[C@H](CO)NC(=O)[C@H](Cc1ccccc1)NC(=O)[C@H](CO)NC(=O)CNC(=O)[C@H](CC(=O)O)NC(=O)[C@H](C)NC(=O)[C@@H](N)Cc1c[nH]cn1)[C@@H](C)O)[C@@H](C)CC)[C@@H](C)O)C(=O)N[C@@H](CC(N)=O)C(=O)N[C@@H](Cc1c[nH]c2ccccc12)C(=O)N[C@@H](CC(C)C)C(=O)N[C@H](C(=O)N[C@@H](CCC(N)=O)C(=O)N[C@H](C(=O)N[C@@H](CCCCN)C(=O)N[C@H](C(=O)N[C@H](C(=O)N[C@@H](CC(=O)O)C(=O)O)[C@@H](C)O)[C@@H](C)CC)[C@@H](C)O)[C@@H](C)CC  EC50 (Gastric inhibitory polypeptide receptor (Mus musculus, UniProt Q0P543); reporter gene, agonist, luciferase): > 1 µM
COc1cc(C(=O)N2CC[C@@H](O)[C@@H](N)C2)cc2nc(-c3cc4ccccc4n3CC3CC3)n(C)c12  EC50 (CHRM2; calcium signal, agonist): > 15.8 µM
CC(C)C[C@H](NC(=O)[C@H](Cc1ccccc1)NC(=O)[C@H](Cc1ccc(O)cc1)NC(=O)CNC(=O)[C@H](CCCCN)NC(=O)[C@H](CO)NC(=O)[C@H](CCC(N)=O)NC(=O)CNC(=O)[C@@H](NC(=O)[C@H](CO)NC(=O)[C@@H]1CCCN1C(=O)[C@H](CO)NC(=O)[C@H](CCC(N)=O)NC(=O)[C@H](Cc1ccc(O)cc1)NC(=O)[C@H](CCC(=O)O)NC(=O)[C@H](C)NC(=O)[C@H](CCCCN)NC(=O)[C@@H](N)Cc1ccccc1)C(C)C)C(=O)N[C@@H](Cc1ccccc1)C(=O)N[C@@H](CCCNC(=N)N)C(=O)N1CCC[C@H]1C(=O)N[C@@H](CCCNC(=N)N)C(=O)N[C@@H](CC(N)=O)C(N)=O  EC50 (Neuromedin-U receptor 1 (Mus musculus, UniProt O55040); inositol phosphate, agonist): 0.000166 µM
CC(C)[C@H](NC(=O)[C@H](CCCCN)NC(=O)[C@@H](NC(=O)[C@@H]1CCCN1C(=O)[C@H](CCCNC(=N)N)NC(=O)CNC(=O)[C@@H](NC(=O)[C@@H](NC(=O)CNC(=O)[C@H](CO)NC(=O)CNC(=O)CCCC[C@@H]1SC[C@@H]2NC(=O)N[C@@H]21)[C@@H](C)O)[C@@H](C)O)[C@@H](C)O)C(=O)N[C@@H](Cc1ccccc1)C(=O)N[C@H](C(=O)N1CCC[C@H]1C(=O)N1CCC[C@H]1C(=O)N[C@@H](Cc1ccccc1)C(=O)N[C@@H](CCCCN)C(=O)N[C@H](C(=O)N[C@@H](CCCCN)C(=O)N[C@@H](CO)C(=O)N[C@@H](Cc1c[nH]cn1)C(=O)N[C@@H](Cc1ccccc1)C(=O)N[C@@H](Cc1c[nH]cn1)C(N)=O)[C@@H](C)O)C(C)C  Kd (DMC1 (Homo sapiens, UniProt Q14565); binding, BLI): 0.0013 µM
CC(C)C[C@H](NC(=O)CNC(=O)[C@H](C)NC(=O)c1ccc(S[C@@H]2O[C@H](CO)[C@H](O)[C@H](O)[C@H]2O)cc1)C(=O)N[C@@H](C)C(=O)N1CCN(c2cc3c(cc2F)c(=O)c(C(=O)O)cn3C2CC2)CC1  Ki (lecA; ligand displacement, FP): 12.9 µM
Cc1cc(O)cc(C)c1C[C@H](N)C(=O)N[C@H](C)C(=O)N[C@@H](Cc1ccccc1)C(=O)N[C@@H](CCCN)C(N)=O  Ki (Oprd1; ligand displacement, radioligand; cell membranes): 0.06 µM
CC(C)C[C@H](NC(=O)CNC(=O)[C@H](C)NC(=O)c1ccc(S[C@@H]2O[C@H](CO)[C@H](O)[C@H](O)[C@H]2O)cc1)C(=O)N[C@@H](C)C(=O)NC[C@@H]1CCN(c2cc3c(cc2F)c(=O)c(C(=O)O)cn3C2CC2)C1  Ki (lecA; ligand displacement, FP): 11.2 µM
CC(C)[C@@H](Nc1nc(Cl)nc2c1ncn2[C@H]1[C@H](O)[C@H](O)[C@]2(CN)C[C@H]12)C1CC1  Ki (CHRM2; ligand displacement, radioligand): > 6.6 µM
N[C@H](CO)Cc1ccccc1  Kd (Phenylalanine-4-hydroxylase (Pah, Rattus norvegicus, UniProt P04176); binding, fluorescence; pH 7.5): 10600 µM
Cc1nccc2c1[nH]c1ccccc12  Ki (Amine oxidase [flavin-containing] A (Maoa, Rattus norvegicus, UniProt P21396); enzyme activity, inhibitor): 0.75 µM
